# Measurements as given in PubChem BioAssay.
# Activity calls are given as the source filed them. Unless noted, no stated cut-off is given here; in the data, active means inhibition above about 30%; inactive means the rest.
# Columns and labels:
# [1] = reducers of endogenous Her2 protein level, primary screen, SKBR3 breast tumor cells, AlphaScreen, ATP viability (AID 461;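 active means Her2 level under about 52% in both replicate screens, with viability over 70% of control, limit read from the data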;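 on Her2 level: lower value means less Her2 protein in the cells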;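 on viability: percent of carrier control wells set as 100% viability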); conditions: 18-24 h, measured here: SKBR3 viability, ATP luminescence, at 10 µM
# [2] = target: Receptor tyrosine-protein kinase erbB-2 (Homo sapiens) (UniProt P04626); assay: as above; conditions: 18-24 h, at 10 µM, stronger effect = lower value
# [3] = SK-BR-3 cell growth inhibitors, pilot screen, 24 h, human (AID 572;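 active means viability at or below 10% of carrier control in both of two separate runs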;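 further: compound exposure lasted between 18 and 24 h rather than exactly 24 h; 100% = carrier-treated control wells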); conditions: SK-BR-3 viability, CellTiter-Glo luminescence, at 10 µM, stronger effect = lower value
# [4] = HUVEC growth inhibition – cell-based, human, primary screen (AID 575;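 active means viability at or below 30% in both replicate assays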;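 further: 100% = median of untreated cell wells with 0.1% DMSO on each plate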); conditions: HUVEC proliferation, CellTiter-Glo luminescence, 72 h; at 10 µM; stronger effect = lower value
# Method in brief: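 System – primary HUVEC, no more than 12 passages · Medium – Low-serum (2% FBS) EBM, supplemented · Times – 72 h exposure, 37 °C, 5% CO2, 30 min RT equilibration · Measured by – luminescent ATP assay · Read-out – % viability relative to median vehicle-well signal on each plate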
# [5] = growth inhibitors of H69AR lung tumor, primary screen, human, duplicate replicates (AID 580;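 active means viability at or under a set limit in both replicates, limit being median viability minus 3 SD, cut at about 48% in these data, passing the limit was not always enough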;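 further: 100% = mean luminescence of untreated wells and 0% = no signal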); conditions: H69AR lung tumor cells viability, ATP luminescence, 72 h; at 10 µM; stronger effect = lower value
# [6] = reversal of MRP1-mediated doxorubicin resistance, pilot screen, H69AR cells, doxorubicin co-treatment (AID 601;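 active means viability loss from added drug above about 55%, and viability with drug at most 40%, in both replicates, limit read from the data, passing the limit was not always enough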); conditions: CellTiter-Glo, 72 h, at 10 µM; for differential viability (reversal): stronger effect = higher value
# [7] = 384-well plate pilot, post-Golgi transport modulator project, inhibition of yeast transport mutant growth (AID 636; in the data active means inhibition above about 31%); conditions: absorbance 615 nm, about 18 h, stronger effect = higher value
# [8] = growth suppression of yeast trafficking mutant, preliminary HTS, modulators of trafficking downstream of Golgi apparatus project, 1536-format plate, OD 615 nm (AID 637); conditions: yeast transport mutant growth, absorbance 615 nm, 18 h; stronger effect = higher value
# [9] = H69AR cells + 2 uM doxorubicin, measured here: viability with 2 uM doxorubicin, stronger effect = lower value
# [10] = H69AR cells, compound alone cytotoxicity
# Receptor tyrosine-protein kinase erbB-2 (Homo sapiens), sequence (P04626 whole entry, looked up): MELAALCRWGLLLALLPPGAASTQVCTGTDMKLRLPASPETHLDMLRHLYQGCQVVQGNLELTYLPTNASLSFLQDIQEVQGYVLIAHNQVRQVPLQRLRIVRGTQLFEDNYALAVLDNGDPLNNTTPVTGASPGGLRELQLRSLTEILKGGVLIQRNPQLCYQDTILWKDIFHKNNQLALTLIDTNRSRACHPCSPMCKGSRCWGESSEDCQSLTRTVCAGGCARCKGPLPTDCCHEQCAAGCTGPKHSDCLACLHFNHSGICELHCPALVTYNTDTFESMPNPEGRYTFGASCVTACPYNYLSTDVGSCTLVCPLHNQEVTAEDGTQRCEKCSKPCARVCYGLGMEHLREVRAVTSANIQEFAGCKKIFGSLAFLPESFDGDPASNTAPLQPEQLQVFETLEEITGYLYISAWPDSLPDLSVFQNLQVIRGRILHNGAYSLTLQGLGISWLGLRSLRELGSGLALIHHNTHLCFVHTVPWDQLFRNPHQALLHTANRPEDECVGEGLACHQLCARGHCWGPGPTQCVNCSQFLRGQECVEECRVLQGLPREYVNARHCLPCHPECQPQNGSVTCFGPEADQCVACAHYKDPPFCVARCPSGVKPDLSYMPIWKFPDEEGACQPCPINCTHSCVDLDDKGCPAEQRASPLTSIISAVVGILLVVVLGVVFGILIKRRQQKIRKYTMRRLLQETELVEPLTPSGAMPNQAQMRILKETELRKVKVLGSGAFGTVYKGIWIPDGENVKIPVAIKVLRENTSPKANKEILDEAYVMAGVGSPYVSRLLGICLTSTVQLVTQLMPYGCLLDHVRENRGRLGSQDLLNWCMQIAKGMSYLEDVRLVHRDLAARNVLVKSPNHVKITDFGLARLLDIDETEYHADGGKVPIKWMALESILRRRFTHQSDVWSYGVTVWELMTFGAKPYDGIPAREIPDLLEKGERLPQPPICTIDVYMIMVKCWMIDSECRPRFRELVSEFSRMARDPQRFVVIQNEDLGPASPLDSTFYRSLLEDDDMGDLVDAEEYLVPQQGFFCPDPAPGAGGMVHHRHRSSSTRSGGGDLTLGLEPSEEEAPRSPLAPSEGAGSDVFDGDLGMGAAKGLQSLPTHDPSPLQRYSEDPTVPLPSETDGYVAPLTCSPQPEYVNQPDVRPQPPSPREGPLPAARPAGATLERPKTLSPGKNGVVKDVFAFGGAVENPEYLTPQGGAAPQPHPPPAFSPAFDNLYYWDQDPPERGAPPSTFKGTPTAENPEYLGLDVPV
SMILES,viability [1],Her2 level [2],viability [3],viability [4],viability [5],differential viability (reversal) ([6]; H69AR cells + 2 uM doxorubicin),"viability [6, 9]","viability [6, 10]",inhibition [7],inhibition [8]
COC(=O)c1ccccc1NC(=O)CC(NCc1ccccc1)C(=O)O (stereo not given),102%,111% (inactive),102% (inactive),103% (inactive),104% (inactive),0.78% (inactive),103%,104%,-2.11% (inactive),-12.3% (inactive)
COc1ccc(CN2C(=O)c3cccnc3C2Nc2cc(Cl)ccc2OC)cc1 (stereo not given),84.5%,110% (inactive),84.5% (inactive),85% (inactive),93.2% (inactive),0.7% (inactive),92.5%,93.2%,2.67% (inactive),-1.8% (inactive)
CCc1nnc(NC(=O)c2cc3ccccc3oc2=O)s1,104%,95.5% (inactive),104% (inactive),118% (inactive),89.7% (inactive),-4.11% (inactive),93.8%,89.7%,-5.71% (inactive),-3.65% (inactive)
O=C(CSc1nnc(CNC(=O)c2cccs2)o1)NCCc1ccccc1,104%,103% (inactive),104% (inactive),92.4% (inactive),101% (inactive),2.05% (inactive),98.6%,101%,-0.9% (inactive),-3% (inactive)
COC(=O)c1sc(S(=O)(=O)NCc2cccs2)c(C(=O)OC)c1C,84%,93% (inactive),84% (inactive),85.8% (inactive),92.3% (inactive),7.38% (inactive),84.9%,92.3%,-8.24% (inactive),4.26% (inactive)
CCOc1cc(C(=O)NCc2nnc(SCC(=O)OC)n2C)cc(OCC)c1OCC,98%,85% (inactive),98% (inactive),104% (inactive),95.8% (inactive),8.31% (inactive),87.5%,95.8%,-6.84% (inactive),-2% (inactive)
CC(=O)Nc1ccc(Oc2ccc3nc(C)[nH]c3c2)cc1,97.5%,93.5% (inactive),97.5% (inactive),113% (inactive),95.4% (inactive),-9.67% (inactive),105%,95.4%,-6.58% (inactive),-10.3% (inactive)
CCc1cc(=O)oc2cc(OC(C)=O)cc(OC(C)=O)c12,116%,74% (inactive),116% (inactive),76.8% (inactive),95.1% (inactive),-9.96% (inactive),105%,95.1%,-7.37% (inactive),-5.5% (inactive)
Cn1c(=O)n(Cc2ccc(F)cc2)c(=O)c2c1nc1n2CCCN1Cc1ccccc1,88.5%,80.5% (inactive),88.5% (inactive),78.4% (inactive),70.1% (inactive),37.5% (inactive),32.6%,70.1%,0% (inactive),1.33% (inactive)
CC1(C)Cc2noc(N)c2C(C)(C)N1OC(=O)c1ccccc1,107%,132% (inactive),107% (inactive),104% (inactive),107% (inactive),21.2% (inactive),86.2%,107%,0% (inactive),-5.4% (inactive)
CCCC(=O)N(c1ccc2oc(=O)sc2c1)S(=O)(=O)c1ccccc1,75.5%,78.5% (inactive),75.5% (inactive),78.3% (inactive),60% (inactive),-20.9% (inactive),80.9%,60%,-2.86% (inactive),-3.81% (inactive)
O=C(Nc1ccc2c(c1)OCO2)C(c1ccc(Cl)cc1)N1CCN(C(=O)c2ccco2)CC1 (stereo not given),71%,80.5% (inactive),71% (inactive),103% (inactive),91.4% (inactive),6.85% (inactive),84.5%,91.4%,-5.27% (inactive),2.3% (inactive)
COc1ccc(C2CC(=O)C3=C(C2)Nc2ccccc2N(C(=O)C2CC2)C3c2cccnc2)cc1OC (stereo not given),99.5%,96.5% (inactive),99.5% (inactive),89% (inactive),97.9% (inactive),1.81% (inactive),96.1%,97.9%,-0.79% (inactive),-1.67% (inactive)
CCCN1CCN(CCCNC(=O)C2CCCN(c3nc4ccc(OCC)cc4s3)C2)CC1 (stereo not given),85.5%,118% (inactive),85.5% (inactive),74.8% (inactive),87.3% (inactive),-1.46% (inactive),88.8%,87.3%,-5.39% (inactive),0.83% (inactive)
